Experimental data: ChEMBL document CHEMBL4613215, “Structure-Activity Relationships for a Series of (Bis(4-fluorophenyl)methyl)sulfinyl Alkyl Alicyclic Amines at the Dopamine Transporter: Functionalizing the Terminal Nitrogen Affects Affinity, Selectivity, and Metabolic Stability” (J Med Chem, 2020)

How the values were obtained:
[1] = target: Sigma non-opioid intracellular receptor 1 (Cavia porcellus, UniProt Q60492); assay: Displacement of [3H]-(+)-pentazocine from Sigma1 receptor in guinea pig cortex membranes incubated for 120 mins by microbeta scintillation counting method; type: cell membranes
Rattus norvegicus = species on record: Rattus norvegicus; assay: Selectivity ratio of Ki for displacement of [3H]citalopram from in SERT Sprague-Dawley rat midbrain membranes to Ki for displacement of [3H]WIN 35428 from DAT in Sprague-Dawley rat striatum membranes
[2] = target: Sodium-dependent serotonin transporter (Rattus norvegicus, UniProt P31652); assay: Displacement of [3H]citalopram from SERT in Sprague-Dawley rat midbrain membranes incubated for 60 mins by microbeta scintillation counting method; type: cell membranes, Membrane
[3] = target: Sodium-dependent dopamine transporter (Rattus norvegicus, UniProt P23977); assay: Displacement of [3H]WIN35428 from DAT in Sprague-Dawley rat striatum membranes incubated for 120 mins by microbeta scintillation counting method; type: cell membranes, Membrane
[4] = Stability in mouse liver microsomes at 10 uM after 60 mins in presence of NADPH by LC-MS/MS analysis; type: ADME, Microsome; settings: 1 h
[5] = Half life in rat liver microsomes at 10 uM in presence of NADPH generating system by LC-MS/MS analysis; type: ADME, Microsome
[6] = Half life in mouse liver microsomes at 10 uM in presence of NADPH by LC-MS/MS analysis; type: ADME, Microsome
[7] = Effect on locomotor activity in mouse assessed as increase in total ambulations at 3 to 56 mg/kg, ip measured during 30 mins of 2 hrs test by open field test; type: ADME, organism-based; settings: in vivo
Outline: (§1)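 Mice acclimatized ~2 h, injected i.p. then placed immediately in open-field chambers with infrared beam arrays; beam breaks over 2 h converted to distance; maximum distance per 30 min reported; n=6 per group, each mouse used once; two-way ANOVA (Drug, Dose) with Tukey post-hoc versus vehicle.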

Homo sapiens = species on record: Homo sapiens; assay: Selectivity ratio of Ki for displacement of [3H]WIN35428 from DAT Y156F mutant (unknown origin) transiently expressed in COS7 cells to Ki for displacement of [3H]WIN35428 from DAT (unknown origin) transiently expressed in COS7 cells; type: cell-based
[8] = Stability in mouse liver microsomes assessed as parent compound remaining at 10 uM after 60 mins in presence of NADPH by LC-MS/MS analysis; type: ADME, Microsome; settings: read-out: Stability
[9] = target: Voltage-gated inwardly rectifying potassium channel KCNH2 (Homo sapiens, UniProt Q12809); assay: Inhibition of human ERG
[10] = Selectivity ratio of IC50 for inhibition of human ERG to Ki for displacement of [3H]WIN 35428 from DAT in Sprague-Dawley rat striatum membranes
[11] = target: T1, Sodium-dependent dopamine transporter (Homo sapiens, UniProt Q01959); assay: Displacement of [3H]WIN35428 from DAT (unknown origin) transiently expressed in COS7 cells incubated for > 90 mins by beta scintillation counting method; type: cell-based, COS-7
[12] = Displacement of [3H]WIN35428 from DAT Y156F mutant (unknown origin) transiently expressed in COS7 cells incubated for > 90 mins by beta scintillation counting method; type: cell-based, Homo sapiens; settings: cos-7
[13] = target: T1, Sodium-dependent dopamine transporter; assay: Inhibition of human DAT transiently expressed in COS7 cells assessed as reduction in [3H]-DA uptake measured after 5 mins by beta-scintillation counting method; type: cell-based, COS-7
[14] = Half life in human liver microsomes at 10 uM after 60 mins in presence of NADPH by LC-MS/MS analysis; type: ADME, Microsome; settings: for half-life at 10 µM: liver microsomes
[15] = Effect on locomotor activity in mouse assessed as increase in total ambulations at 1 to 10 mg/kg, ip measured during 30 mins of 2 hrs test by open field test; type: ADME, organism-based; settings: in vivo; outline: as §1
[16] = Stability in human liver microsomes assessed as parent compound remaining at 10 uM after 60 mins in presence of NADPH by LC-MS/MS analysis; type: ADME, Microsome; settings: read-out: Stability
[17] = Effect on locomotor activity in mouse assessed as increase in total ambulations at 3 to 30 mg/kg, ip measured during 30 mins of 2 hrs test by open field test; type: ADME, organism-based; settings: in vivo; outline: as §1
[18] = Drug metabolism in mouse liver microsomes assessed as 1-(2-((Bis(4-fluorophenyl)methyl)thio)ethyl)-3,5-cis-dimethylpiperazine metabolite formation by HPLC/MS analysis; type: ADME, Microsome
[19] = Effect on locomotor activity in mouse assessed as increase in total ambulations at 1 to 30 mg/kg, ip measured during 30 mins of 2 hrs test by open field test; type: ADME, organism-based; settings: in vivo; outline: as §1

T1 sequence (Q01959 whole entry): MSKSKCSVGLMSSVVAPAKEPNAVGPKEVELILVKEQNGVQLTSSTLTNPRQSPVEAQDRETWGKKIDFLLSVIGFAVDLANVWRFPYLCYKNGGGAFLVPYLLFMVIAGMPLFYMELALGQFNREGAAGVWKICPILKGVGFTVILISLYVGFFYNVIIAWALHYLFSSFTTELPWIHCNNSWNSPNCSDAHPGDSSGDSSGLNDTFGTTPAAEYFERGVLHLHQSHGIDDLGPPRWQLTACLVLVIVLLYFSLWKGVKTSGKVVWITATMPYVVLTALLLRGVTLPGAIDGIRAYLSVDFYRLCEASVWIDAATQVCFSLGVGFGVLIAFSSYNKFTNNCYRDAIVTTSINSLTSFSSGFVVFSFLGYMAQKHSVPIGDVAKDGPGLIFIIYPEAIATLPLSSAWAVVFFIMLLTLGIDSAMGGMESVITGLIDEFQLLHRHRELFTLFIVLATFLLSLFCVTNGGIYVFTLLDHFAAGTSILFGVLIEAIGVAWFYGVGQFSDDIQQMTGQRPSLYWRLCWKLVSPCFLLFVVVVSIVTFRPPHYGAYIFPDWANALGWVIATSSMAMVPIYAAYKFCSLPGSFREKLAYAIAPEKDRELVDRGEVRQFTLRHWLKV
Sequence of Sodium-dependent dopamine transporter (Rattus norvegicus, UniProt P23977) (P23977 whole entry): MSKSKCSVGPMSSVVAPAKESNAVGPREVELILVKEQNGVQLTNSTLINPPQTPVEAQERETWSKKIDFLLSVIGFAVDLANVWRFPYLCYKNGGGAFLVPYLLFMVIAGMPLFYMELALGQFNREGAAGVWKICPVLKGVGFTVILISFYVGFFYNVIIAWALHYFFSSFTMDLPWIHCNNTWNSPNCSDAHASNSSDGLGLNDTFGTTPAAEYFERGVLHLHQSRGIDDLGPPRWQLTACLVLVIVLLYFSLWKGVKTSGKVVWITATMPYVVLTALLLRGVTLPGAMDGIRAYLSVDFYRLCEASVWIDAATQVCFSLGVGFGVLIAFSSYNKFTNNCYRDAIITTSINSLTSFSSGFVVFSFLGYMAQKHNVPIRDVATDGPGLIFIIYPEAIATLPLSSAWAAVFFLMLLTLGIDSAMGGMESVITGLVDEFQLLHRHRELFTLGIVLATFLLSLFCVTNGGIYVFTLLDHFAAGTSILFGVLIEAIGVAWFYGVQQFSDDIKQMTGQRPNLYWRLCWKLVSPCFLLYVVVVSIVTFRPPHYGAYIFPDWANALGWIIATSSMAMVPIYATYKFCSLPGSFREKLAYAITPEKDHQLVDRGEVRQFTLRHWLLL
Sequence of Voltage-gated inwardly rectifying potassium channel KCNH2 (Q12809 whole entry): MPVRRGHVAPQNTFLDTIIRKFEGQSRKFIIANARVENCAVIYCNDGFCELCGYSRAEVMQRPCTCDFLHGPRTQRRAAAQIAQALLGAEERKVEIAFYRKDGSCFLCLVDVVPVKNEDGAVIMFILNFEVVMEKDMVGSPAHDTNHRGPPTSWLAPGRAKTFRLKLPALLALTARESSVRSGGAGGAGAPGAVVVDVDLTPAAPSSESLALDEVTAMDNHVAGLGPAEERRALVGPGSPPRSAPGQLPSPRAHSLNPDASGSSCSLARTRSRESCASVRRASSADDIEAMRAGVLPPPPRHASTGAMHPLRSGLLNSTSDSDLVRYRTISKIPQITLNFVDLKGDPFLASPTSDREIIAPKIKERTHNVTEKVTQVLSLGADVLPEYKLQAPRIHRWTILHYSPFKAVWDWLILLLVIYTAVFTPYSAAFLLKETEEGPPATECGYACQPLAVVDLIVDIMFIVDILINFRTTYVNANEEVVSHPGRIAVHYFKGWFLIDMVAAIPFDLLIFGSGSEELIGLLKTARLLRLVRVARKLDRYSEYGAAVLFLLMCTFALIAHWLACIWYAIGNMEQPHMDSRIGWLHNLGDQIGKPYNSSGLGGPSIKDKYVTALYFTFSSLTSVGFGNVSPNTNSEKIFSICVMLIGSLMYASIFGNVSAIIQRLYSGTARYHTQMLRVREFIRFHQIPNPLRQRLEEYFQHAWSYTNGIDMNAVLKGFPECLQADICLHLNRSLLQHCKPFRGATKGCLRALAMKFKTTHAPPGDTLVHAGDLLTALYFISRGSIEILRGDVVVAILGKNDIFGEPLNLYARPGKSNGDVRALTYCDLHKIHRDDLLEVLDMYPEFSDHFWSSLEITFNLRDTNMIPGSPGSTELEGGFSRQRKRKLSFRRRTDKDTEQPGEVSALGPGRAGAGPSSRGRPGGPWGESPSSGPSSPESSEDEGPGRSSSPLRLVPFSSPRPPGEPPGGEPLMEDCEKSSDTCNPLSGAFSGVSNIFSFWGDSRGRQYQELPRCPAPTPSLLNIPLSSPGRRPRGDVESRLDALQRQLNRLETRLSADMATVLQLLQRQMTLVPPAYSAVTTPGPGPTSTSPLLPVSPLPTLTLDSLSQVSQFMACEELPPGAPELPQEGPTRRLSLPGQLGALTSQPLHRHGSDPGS
Sequence of Sodium-dependent serotonin transporter (P31652 whole entry): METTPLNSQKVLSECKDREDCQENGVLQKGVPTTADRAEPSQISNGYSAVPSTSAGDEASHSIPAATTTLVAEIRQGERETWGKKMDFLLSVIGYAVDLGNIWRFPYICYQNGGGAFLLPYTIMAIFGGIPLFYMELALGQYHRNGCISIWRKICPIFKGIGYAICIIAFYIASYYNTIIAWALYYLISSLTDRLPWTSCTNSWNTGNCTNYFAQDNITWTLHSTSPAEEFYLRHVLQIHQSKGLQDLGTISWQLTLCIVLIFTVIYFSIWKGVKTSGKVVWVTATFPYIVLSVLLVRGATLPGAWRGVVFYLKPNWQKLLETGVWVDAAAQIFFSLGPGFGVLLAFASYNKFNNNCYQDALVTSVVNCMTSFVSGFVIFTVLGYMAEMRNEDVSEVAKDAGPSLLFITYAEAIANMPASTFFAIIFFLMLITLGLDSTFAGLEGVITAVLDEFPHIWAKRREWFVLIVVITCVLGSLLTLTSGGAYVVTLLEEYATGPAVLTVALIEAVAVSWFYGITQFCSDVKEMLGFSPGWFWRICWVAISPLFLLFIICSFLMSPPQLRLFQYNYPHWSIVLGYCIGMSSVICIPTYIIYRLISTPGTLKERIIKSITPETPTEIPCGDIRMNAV
Sequence of Sigma non-opioid intracellular receptor 1 (Q60492 whole entry): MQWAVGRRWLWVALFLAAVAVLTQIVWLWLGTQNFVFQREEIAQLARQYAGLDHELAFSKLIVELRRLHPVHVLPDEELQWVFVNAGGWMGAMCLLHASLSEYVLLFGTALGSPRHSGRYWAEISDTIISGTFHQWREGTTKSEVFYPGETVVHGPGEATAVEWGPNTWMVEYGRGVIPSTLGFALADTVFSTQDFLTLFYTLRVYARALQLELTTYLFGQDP

## OC(Cc1ccc(C(F)(F)F)cc1)CN1CCN(CCSC(c2ccc(F)cc2)c2ccc(F)cc2)CC1 (centres undefined)
[1]
  Ki: 187 nM
Rattus norvegicus
  Ratio Ki: 191
[2]
  Ki: 4480 nM
[3]
  Ki: 23.4 nM

## [O-][S+](CCN1CCN(CC(O)Cc2ccc(F)cc2)CC1)C(c1ccc(F)cc1)c1ccc(F)cc1 (centres undefined)
[4]
  Stability: Unstable
[1]
  Ki: 73.7 nM
Rattus norvegicus
  Ratio Ki: 9540
[2]
  Ki: 12300 nM
[3]
  Ki: 1.29 nM

## C[C@H](O)CN1CCN(CC[S+]([O-])C(c2ccc(F)cc2)c2ccc(F)cc2)CC1 (some centres undefined)
[4]
  Stability: Stable
[1]
  Ki: 284 nM
[2]
  Ki: 200000 nM
[3]
  Ki: 536 nM

## C[C@@H](O)CN1CCN(CCSC(c2ccc(F)cc2)c2ccc(F)cc2)CC1
[1]
  Ki: 3.03 nM
Rattus norvegicus
  Ratio Ki: 40
[2]
  Ki: 2840 nM
[3]
  Ki: 73.2 nM

## CCC(=O)N1CCN(CCSC(c2ccc(F)cc2)c2ccc(F)cc2)CC1
[1]
  Ki: 33.2 nM
Rattus norvegicus
  Ratio Ki: 0.5
[2]
  Ki: 2490 nM
[3]
  Ki: 5080 nM

## CC(O)CN1CCN(CCSC(c2ccc(F)cc2)c2ccc(F)cc2)CC1 (centres undefined)
[5]
  half-life at 10 µM: 14 min

## C[C@H](O)CN1CCN(CCSC(c2ccc(F)cc2)c2ccc(F)cc2)CC1
[1]
  Ki: 2.58 nM
Rattus norvegicus
  Ratio Ki: 104
[2]
  Ki: 3940 nM
[3]
  Ki: 37.9 nM

## CC(O)CN1CCN(CC[S+]([O-])C(c2ccc(F)cc2)c2ccc(F)cc2)CC1 (centres undefined)
[5]
  half-life at 10 µM: 126 min
[6]
  half-life at 10 µM: 126 min
[7]
  Activity: Non-Toxic

## [O-][S+](CCCN1CCN(CCCc2ccccc2)CC1)C(c1ccc(F)cc1)c1ccc(F)cc1 (centres undefined)
[4]
  Stability: Unstable
[1]
  Ki: 39.4 nM
Rattus norvegicus
  Ratio Ki: 27
[2]
  Ki: 1100 nM
[3]
  Ki: 40.3 nM

## C[C@@H]1CN(CC[S+]([O-])C(c2ccc(F)cc2)c2ccc(F)cc2)C[C@H](C)N1CC(O)Cc1ccccc1 (some centres undefined)
Homo sapiens
  Ratio Ki: 5.8
[8]
  remaining at 1 h, 10 µM: < 10%
[9]
  IC50: 91.5 nM
[1]
  Ki: 75.4 nM
[10]
  Selectivity ratio: 30
Rattus norvegicus
  Ratio Ki: 379
[11]
  Ki: 3.83 nM
[12]
  Ki: 19.1 nM
[13]
  Ki: 11.1 nM

## OC(CN1CCC2(CCN(CCSC(c3ccc(F)cc3)c3ccc(F)cc3)CC2)C1)c1ccccc1 (centres undefined)
Homo sapiens
  Ratio Ki: 2.3
[8]
  remaining at 1 h, 10 µM: 30 to 44%
[1]
  Ki: 45.5 nM
[10]
  Selectivity ratio: 13
Rattus norvegicus
  Ratio Ki: 1
[11]
  Ki: 104 nM
[3]
  Ki: 127 nM
[12]
  Ki: 239 nM
[13]
  Ki: 268 nM

## O[C@H](Cc1ccccc1)CN1CCN(CCSC(c2ccc(F)cc2)c2ccc(F)cc2)CC1
[4]
  Stability: Unstable
[1]
  Ki: 23.6 nM
Rattus norvegicus
  Ratio Ki: 207
[2]
  Ki: 813 nM
[3]
  Ki: 3.93 nM

## O[C@@H](Cc1ccccc1)CN1CCN(CCSC(c2ccc(F)cc2)c2ccc(F)cc2)CC1
[4]
  Stability: Unstable
[1]
  Ki: 7.72 nM
Rattus norvegicus
  Ratio Ki: 908
[2]
  Ki: 1390 nM
[3]
  Ki: 1.53 nM

## [O-][S+](CCN1CCN(C[C@@H](O)Cc2ccccc2)CC1)C(c1ccc(F)cc1)c1ccc(F)cc1 (some centres undefined)
[4]
  Stability: Unstable
[1]
  Ki: 27.4 nM
Rattus norvegicus
  Ratio Ki: 15900
[2]
  Ki: 21300 nM
[3]
  Ki: 1.34 nM

## [O-][S+](CCN1CCN(C[C@H](O)Cc2ccccc2)CC1)C(c1ccc(F)cc1)c1ccc(F)cc1 (some centres undefined)
[4]
  Stability: Unstable
[1]
  Ki: 331 nM
Rattus norvegicus
  Ratio Ki: 5150
[2]
  Ki: 18700 nM
[3]
  Ki: 3.63 nM

## C[C@H](O)CN1[C@H](C)CN(CCSC(c2ccc(F)cc2)c2ccc(F)cc2)C[C@@H]1C
[8]
  remaining at 1 h, 10 µM: 10%
[14]
  half-life at 10 µM: > 40 min
[15]
  Activity: Non-Toxic
[16]
  remaining at 1 h, 10 µM: > 30%
[1]
  Ki: 5.95 nM
[2]
  Ki: 15600 nM
[3]
  Ki: 28.5 nM

## CC(O)CN1[C@H](C)CN(CC[S+]([O-])C(c2ccc(F)cc2)c2ccc(F)cc2)C[C@@H]1C (some centres undefined)
Homo sapiens
  Ratio Ki: 7.5
[8]
  remaining at 1 h, 10 µM: 30 to 44%
[9]
  IC50: 7300 nM
[1]
  Ki: 315 nM
Rattus norvegicus
  Ratio Ki: 78
[11]
  Ki: 406 nM
[12]
  Ki: 3030 nM
[13]
  Ki: 552 nM

## O=C(CCc1ccccc1)N1CCN(CCSC(c2ccc(F)cc2)c2ccc(F)cc2)CC1
[1]
  Ki: 294 nM
Rattus norvegicus
  Ratio Ki: 0.9
[2]
  Ki: 2540 nM
[3]
  Ki: 2830 nM

## OC(Cc1ccc(F)cc1)CN1CCN(CCSC(c2ccc(F)cc2)c2ccc(F)cc2)CC1 (centres undefined)
[4]
  Stability: Unstable
[1]
  Ki: 29.4 nM
Rattus norvegicus
  Ratio Ki: 796
[2]
  Ki: 1370 nM
[3]
  Ki: 1.72 nM

## C[C@@H]1CN(CCSC(c2ccc(F)cc2)c2ccc(F)cc2)C[C@H](C)N1CC(O)Cc1ccccc1 (some centres undefined)
[1]
  Ki: 15.2 nM
Rattus norvegicus
  Ratio Ki: 805

## COc1ccc(CC(O)CN2CCN(CCSC(c3ccc(F)cc3)c3ccc(F)cc3)CC2)cc1 (centres undefined)
[1]
  Ki: 9.65 nM
Rattus norvegicus
  Ratio Ki: 743
[2]
  Ki: 1420 nM
[3]
  Ki: 1.91 nM

## [O-][S+](CCN1CCN(CC(O)Cc2ccc(C(F)(F)F)cc2)CC1)C(c1ccc(F)cc1)c1ccc(F)cc1 (centres undefined)
[4]
  Stability: Unstable
[1]
  Ki: 147 nM
Rattus norvegicus
  Ratio Ki: 991
[2]
  Ki: 11600 nM
[3]
  Ki: 11.7 nM

## COC(=O)[C@H]1[C@@H](OC(=O)c2ccccc2)C[C@@H]2CC[C@H]1N2C [COCAINE]
[17]
  Activity: Toxic

## COc1ccc(CC(O)CN2CCN(CC[S+]([O-])C(c3ccc(F)cc3)c3ccc(F)cc3)CC2)cc1 (centres undefined)
[4]
  Stability: Unstable
[1]
  Ki: 31.8 nM
Rattus norvegicus
  Ratio Ki: 4850
[2]
  Ki: 14600 nM
[3]
  Ki: 3.01 nM

## C[C@@H](O)CN1CCN(CC[S+]([O-])C(c2ccc(F)cc2)c2ccc(F)cc2)CC1 (some centres undefined)
[4]
  Stability: Stable
[1]
  Ki: 902 nM
[2]
  Ki: 81500 nM
[3]
  Ki: 782 nM

## Fc1ccc(C(SCCCN2CCN(CCCc3ccccc3)CC2)c2ccc(F)cc2)cc1
[1]
  Ki: 29.2 nM
Rattus norvegicus
  Ratio Ki: 122
[2]
  Ki: 1060 nM
[3]
  Ki: 8.68 nM

## C[C@@H]1CN(CCSC(c2ccc(F)cc2)c2ccc(F)cc2)C[C@H](C)N1C[C@@H](C)O
[8]
  remaining at 1 h, 10 µM: 30%
[14]
  half-life at 10 µM: > 40 min
[15]
  Activity: Non-Toxic
[16]
  remaining at 1 h, 10 µM: > 30%
[1]
  Ki: 2.19 nM
[2]
  Ki: 19800 nM
[3]
  Ki: 39.4 nM

## CC(O)CN1[C@H](C)CN(CCSC(c2ccc(F)cc2)c2ccc(F)cc2)C[C@@H]1C (mixture of isomers)
[8]
  remaining at 1 h, 10 µM: < 10%
[14]; microsomes, 1 h, 10 µM
  t1/2: > 40 min
[16]
  remaining at 1 h, 10 µM: > 30%
[9]
  IC50: 635 nM
[1]
  Ki: 5.62 nM
[6]
  half-life at 10 µM: 20 min
[11]
  Ki: 58.3 nM
[18]
  Drug metabolism: Metabolite_Detected
[3]
  Ki: 23.1 nM
[19]
  Activity: Non-Toxic
[13]
  Ki: 100 nM

## CC(O)CN1CCC2(CCN(CC[S+]([O-])C(c3ccc(F)cc3)c3ccc(F)cc3)CC2)C1 (centres undefined)
[1]
  Ki: 65.1 nM
Rattus norvegicus
  Ratio Ki: 1.4

## C[C@@H]1CN(CCSC(c2ccc(F)cc2)c2ccc(F)cc2)C[C@H](C)N1
[1]
  Ki: 111 nM
Rattus norvegicus
  Ratio Ki: 141
[2]
  Ki: 13100 nM
[3]
  Ki: 92.3 nM

## CC(=O)CN1CCN(CCSC(c2ccc(F)cc2)c2ccc(F)cc2)CC1
[1]
  Ki: 1.08 nM
Rattus norvegicus
  Ratio Ki: 96
[2]
  Ki: 17400 nM
[3]
  Ki: 182 nM
